# Screens: PubChem BioAssay, several laboratories
# This is a sample that favours compounds with a hit; in the whole collection about 2.6% have one here.
# ASAP1 inh: ASAP1 ArfGAP inhibition. 360,000 tested, 0.19% active. ASAP1-stimulated ARF1 GTP hydrolysis, GDP FP detection. Q9ULH1. inhibition, % at 16.5 µM; in the data active = inhibition above about 25%;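 also: 0% = vehicle with enzyme and substrate and 100% = no enzyme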
# Target sequence (Q9ULH1 325-724 limits assumed): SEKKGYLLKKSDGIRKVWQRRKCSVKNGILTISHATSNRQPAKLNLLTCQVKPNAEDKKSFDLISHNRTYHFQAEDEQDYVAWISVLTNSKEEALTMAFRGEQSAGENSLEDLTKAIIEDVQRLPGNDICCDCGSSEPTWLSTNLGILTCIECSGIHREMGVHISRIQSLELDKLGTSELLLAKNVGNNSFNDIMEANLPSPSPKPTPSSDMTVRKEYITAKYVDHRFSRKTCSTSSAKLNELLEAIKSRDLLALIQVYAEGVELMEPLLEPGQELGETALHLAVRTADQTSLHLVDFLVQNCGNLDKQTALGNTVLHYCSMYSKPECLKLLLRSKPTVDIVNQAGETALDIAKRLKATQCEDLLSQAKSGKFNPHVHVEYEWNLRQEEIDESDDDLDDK
# SMARCA2 activ: activators of SMARCA2 function. MG213 cells, MMTV-luciferase reporter, dexamethasone, overnight. activation, % at 9.1 µM. 370,000 tested, 1% active. AID 652017; in the data active = activation above about 7.8%;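 also: 0% = vehicle wells and 100% = reference activator wells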
# esBAF inh: SWI/SNF esBAF complex inhibition. 350,000 tested, 2% active. mouse ES cells, Bmi1-luciferase knock-in reporter, 24 h; 100% = twice the neutral-well signal. reporter increase, % at 12.5 µM; in the data active = activation above about 40%;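 also: 0% = median of the plate's neutral control wells and 100% = double that signal; a rise in the Bmi1 reporter signal indicates esBAF inhibition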
# ARFGAP1 inh: rat ARFGAP1 inhibition; Arfgap1-stimulated ARF1 GTP hydrolysis, GDP FP detection; inhibition, % at 16.5 µM; 360,000 tested, 0.26% active;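 active = inhibition above a per-plate limit, mean inhibition of low control wells plus 3 SD, cut at about 25% in these data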;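 also: 0% = DMSO wells with enzyme and 100% = wells lacking Arfgap1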
# Target sequence (Q62848 1-136 limits assumed): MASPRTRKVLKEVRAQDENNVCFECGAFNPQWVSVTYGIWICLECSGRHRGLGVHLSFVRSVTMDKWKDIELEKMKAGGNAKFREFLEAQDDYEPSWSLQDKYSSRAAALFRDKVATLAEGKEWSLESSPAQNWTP
#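 Material: truncated rat Arfgap1 GAP domain; Incubation: compound-enzyme preincubation 20 min, reaction 120 min, detection 60 min, 25 °C; Read-out: percent inhibition of Arfgap1-stimulated GTP hydrolysis; Technique: FP, GDP Alexa 633 tracer displaced from anti-GDP antibody, 620/688 nm; Controls: No-Arfgap1 wells (100%) versus DMSO full-reaction wells (0%); Replication: single well per compound.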
# An asterisk follows results filed as active; . = no result shown.
SMILES,ASAP1 inh,SMARCA2 activ,esBAF inh,ARFGAP1 inh
c1ccc2c(Nc3nnc(-c4ccncc4)s3)cccc2c1,5,1,55*,-2
O=C(N[C@@H]1CC[C@H](CCNS(=O)(=O)c2ccc(F)cc2)O[C@@H]1CO)c1cccc(F)c1,.,.,-4,.
O=C(Nc1ccc(F)cc1)N1C[C@@H]2[C@H](c3ccccc31)[C@@H](CO)N2C(=O)c1ccc(F)cc1,.,.,2,.
Cn1c(CSc2ccccc2)c(C#N)c2ccccc21,-4,2,63*,-11
COCCn1c(C)cc(/C=C2/SC(=O)N(C(C)C(=O)OC)C2=O)c1C (configuration not stated),-7,5,66*,-5
CN(C)C(=O)[C@H]1[C@H](CO)[C@H]2Cn3c(ccc(C4=CCCC4)c3=O)[C@H]2N1Cc1ccc2c(c1)OCO2,.,.,-1,.
O=C(NC1CCCCCC1)c1cc2c(=O)n3ccccc3nc2s1,0,-1,45*,-11
Cc1ccc(C(=O)c2coc3ccc(O)c(Cl)c23)cc1,5,3,68*,3
CCN(CC)C(=S)SCC(=O)c1ccc(F)cc1,-12,4,48*,-1
Nn1c(Nc2ccccc2)nc2ccccc21,-2,4,65*,-10
CCOc1ccccc1N1CCN(C(=S)NCc2ccccc2)CC1,-5,0,-4,-4
C[C@H](O)C#Cc1ccc2c(c1)O[C@H](CN(C)C(=O)C1CC1)[C@@H](C)CN([C@@H](C)CO)S2(=O)=O,.,.,-1,.
CC1CCCCN1CCCNC(=O)c1ccc2c(c1)NC(=O)CN2C (configuration not stated),-1,7.9*,-6,5
COc1cc(-c2ccc3c(=O)c4ccccc4sc3c2)cc(OC)c1OC,-2,1,47*,-4
Cc1ccc(C(=O)/C=C/c2cn(CN3CCN(C)CC3)c3ccccc23)cc1,6,5,55*,1
CC(C)C(O)C1CCN(Cc2nc(-c3cccs3)no2)CC1 (configuration not stated),-5,0,58*,4
CCC(=O)Nc1cccc(NC(=S)NC(=O)c2ccccc2)c1,-7,6,.,2
COc1cc(N=Nc2ccc(C(=O)N(C)C)cc2)c(C)cc1N,11,1,58*,-2
COc1ccc2cc3cc(C(=O)NCc4ccco4)oc3nc2c1,3,-1,.,-15
C[C@@H]1CN([C@H](C)CO)C(=O)Cc2cc(NC(=O)CCN3CCOCC3)ccc2O[C@H]1CN(C)Cc1ccc(Oc2ccccc2)cc1,.,.,0,.
CO[C@@H]1CN(C)C(=O)c2cc(NC(C)=O)ccc2OC[C@@H](C)N(C(=O)c2ccccc2F)C[C@H]1C,.,.,4,.
c1ccc(Nc2ccc3c4c(cccc24)CC3)cc1,-1,-1,0,0
CC(=O)N(C)C1=C(O)c2ccccc2C(=O)C1=O,-2,-2,-4,6
CCc1nnc(NC(=O)C2CCCN(C(=O)c3ccc(Cl)cc3)C2)s1 (configuration not stated),3,-1,50*,1
COc1ccc(/C=N/Nc2ccc(C(=O)O)cc2)c(OC)c1OC,-5,2,91*,-5
SMILES,ASAP1 inh,SMARCA2 activ,esBAF inh,ARFGAP1 inh
COc1cccc2cc(-c3ccnc(N)n3)oc12,-3,4,45*,4
O=C(NCc1ccc(F)cc1)[C@@H]1[C@@H](CO)[C@@H]2Cn3c(cccc3=O)[C@@H]2N1CC1CC1,.,.,1,.
N#Cc1c(NC(=O)c2cnn3cccnc23)sc2c1CCCC2,-7,-1,42*,12
C[C@H](CO)N1C[C@H](C)[C@H](CN(C)Cc2ccncc2)Oc2ccc(NC(=O)c3ccncc3)cc2C1=O,.,.,1,.
Cc1ccc(S(=O)(=O)Nc2cccc3c2O[C@@H](CN(C)Cc2ccc(Cl)c(Cl)c2)[C@H](C)CN([C@@H](C)CO)C3=O)cc1,.,.,-2,.
CCOC(=O)c1c(C)[nH]c2cc(Br)c(O)cc12,7,3,54*,-7
Cc1noc(C)c1NC(=O)Nc1ccc2c(c1)C(=O)N([C@@H](C)CO)C[C@H](C)[C@@H](CN(C)Cc1ccncc1)O2,.,.,3,.
Cc1c(C2(O)CCCCC2)[nH]c2ccc(C(F)(F)F)cc12,6,-1,39,11
Cc1ccc(N2C(=O)c3cccc4c([N+](=O)[O-])ccc(c34)C2=O)c2cccnc12,-5,-3,-18,8
CSc1ccccc1OCc1cc(C(=O)N2CCN(c3ccccc3)CC2C)no1 (configuration not stated),2,2,54*,2
C[C@@H]1CN([C@H](C)CO)C(=O)c2cc(N(C)C)ccc2O[C@@H](C)CCCCO[C@H]1CN(C)S(=O)(=O)c1ccccc1,.,.,5,.
Cc1ccc([N+](=O)[O-])cc1NC(=O)c1cccnc1,-3,-4,1,10
CCN1CCc2c(sc(NC(=S)NC(=O)c3ccccc3)c2C#N)C1,5,1,.,11
CCOC(=O)c1c(C)[nH]c(N=Nc2ccc(C)cc2)c1C,18,-1,62*,-5
O=C(Nc1ccc(F)cc1)c1ccc2c(=O)n3c(nc2c1)CCCCC3,6,-1,57*,-1
CNC(=O)C[C@@H]1CC[C@H]2[C@@H](COc3ccc(NC(=O)c4cscn4)cc3C(=O)N2C)O1,.,.,0,.
CC1CCN(C(=O)c2cc3ccccc3o2)CC1,-6,2,57*,-13
CC(=O)c1cccc(NC(=O)Nc2ccc3c(c2)CCC3)c1,3,1,66*,-2
C[C@@H]1CN([C@@H](C)CO)C(=O)c2cc(NS(=O)(=O)c3cn(C)cn3)ccc2O[C@H]1CN(C)Cc1ccc(C(=O)Nc2ccccc2N)cc1,.,.,1,.
C[C@@H]1CN([C@@H](C)CO)C(=O)c2cc(NC(=O)Nc3ccccc3)ccc2O[C@H]1CN(C)S(=O)(=O)c1cn(C)cn1,.,.,-5,.
Cc1ccc(OCC(=O)NCc2ccccn2)c(Br)c1,7,2,55*,-3
CCOc1ccc(Nc2c3ccccc3nc3ccccc23)cc1,-14,2,-15,0
Nc1nc(COc2ccccc2)cs1,0,7.9*,25,1
Cc1c(C(=O)Nc2nnc(C(F)(F)F)s2)oc2ccccc12,2,2,1,9
CC1=C(C(=O)N(C)C)CC(CC(=O)NC2CCCC2)C(=O)N1CCC1=CCCCC1 (configuration not stated),5,-2,49*,6
SMILES,ASAP1 inh,SMARCA2 activ,esBAF inh,ARFGAP1 inh
Cc1ccc(OCc2cc(C(=O)N(CCO)Cc3cccs3)no2)cc1C,0,3,84*,14
N#C/C(=N\Nc1ccccc1)C(=N)N1CCCCCC1,-13,2,16,1
COc1ccc2cc3c(N)c(C(=O)NCc4ccco4)sc3nc2c1,7,5,72*,0
Cc1ccc(NC(=O)C2CCN(S(=O)(=O)c3ccc4ccccc4c3)CC2)nc1,-6,0,58*,9
ON=C1c2cc(OCCN3CCCCC3)ccc2-c2ccc(OCCN3CCCCC3)cc21,.,.,4,.
C[C@@H]1CN([C@H](C)CO)C(=O)c2cccc(NS(C)(=O)=O)c2O[C@H]1CN(C)Cc1ccc2c(c1)OCO2,.,.,4,.
O=C(NC[C@@H]1[C@H](c2ccccc2)[C@H](CO)N1CC1CCCC1)c1ccncc1,.,.,1,.
Cc1cccc(C(=O)O/N=C(\N)c2ccc(Br)cc2)c1,-5,2,.,0
Cc1nc2ccccn2c1C(=O)/C=C/c1ccc(F)cc1,-1,3,100*,-4
COc1ccc(S(=O)(=O)N/N=C/c2ccc(OCCN3CCOCC3)c(OC)c2)cc1,-4,1,.,9
O=C(O)c1ccc(NC2=C/C(=N/S(=O)(=O)c3cccs3)c3ccccc3C2=O)cc1,11,-6,-6,-10
